By IC50 is commonly meant the concentration needed to halve the response being measured. The Ki is a dissociation constant, usually derived from enzyme kinetics or from competition with a known ligand.

Bounds are passed on as bounds.

The results in this text go back to ChEMBL document CHEMBL1151735, “Further studies with the 2-amino-1,3-thiazol-4(5H)-one class of 11beta-hydroxysteroid dehydrogenase type 1 inhibitors: reducing pregnane X receptor activity and exploring activity in a monkey pharmacodynamic model” (J Med Chem, 2008).

In data set [1] the target is T1, 11-beta-hydroxysteroid dehydrogenase 1 (Homo sapiens, UniProt P28845). The data set can be described thus: Inhibition of human 11beta-HSD1 expressed in CHO cells assessed as conversion of cortisone to cortisol by ELISA. Format: cell-based. (An ELISA detects its analyte on a solid surface through an enzyme-linked reagent.)
T1 sequence (P28845 whole entry): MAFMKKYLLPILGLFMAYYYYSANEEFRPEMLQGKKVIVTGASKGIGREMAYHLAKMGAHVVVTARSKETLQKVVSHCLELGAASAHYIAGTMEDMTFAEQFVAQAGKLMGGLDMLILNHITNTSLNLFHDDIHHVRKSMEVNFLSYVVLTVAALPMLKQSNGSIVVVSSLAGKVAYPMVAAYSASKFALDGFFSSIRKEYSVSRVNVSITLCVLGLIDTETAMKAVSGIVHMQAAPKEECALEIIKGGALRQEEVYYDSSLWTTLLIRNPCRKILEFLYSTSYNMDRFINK
Data set [2] deals with T2, Nuclear receptor subfamily 1 group I member 2 (Homo sapiens, UniProt O75469).
T2 sequence (O75469 whole entry): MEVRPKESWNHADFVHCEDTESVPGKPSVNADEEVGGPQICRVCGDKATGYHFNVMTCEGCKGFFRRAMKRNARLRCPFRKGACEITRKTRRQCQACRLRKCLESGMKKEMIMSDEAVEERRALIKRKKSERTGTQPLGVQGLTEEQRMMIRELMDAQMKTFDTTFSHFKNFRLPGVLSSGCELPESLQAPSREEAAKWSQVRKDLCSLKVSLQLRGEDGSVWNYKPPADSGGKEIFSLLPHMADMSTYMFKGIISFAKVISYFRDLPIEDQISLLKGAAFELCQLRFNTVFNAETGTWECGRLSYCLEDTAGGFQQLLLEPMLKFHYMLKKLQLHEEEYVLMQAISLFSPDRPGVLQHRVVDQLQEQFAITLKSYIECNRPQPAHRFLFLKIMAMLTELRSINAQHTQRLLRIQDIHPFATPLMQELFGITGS
The data set can be described thus: Transactivation of human PXR transfected in HEK cells at 20 uM by luciferase reporter gene assay relative to 12.5 uM rifampin. To be noted: hek293, 20 µM. In kind it is cell-based. The essentials:
(§1)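 HEK cells transfected with human PXR fused to a firefly luciferase reporter. Luciferase activity is expressed as percent of the 12.5 µM rifampin response. Run in triplicate; SEM reported.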
Background: A reporter such as luciferase makes a cellular process visible.

Data set [3] addresses T3, PXR (nuclear receptor subfamily 1 group I member 2) (Homo sapiens, UniProt O75469).
T3 sequence (O75469 whole entry): T2 sequence (O75469 whole entry)
The data set can be described thus: Transactivation of human PXR transfected in HEK cells at 2 uM by luciferase reporter gene assay relative to 12.5 uM rifampin. In kind it is cell-based. The conditions noted are these: HEK293 cells transfected with human PXR, read-out: Activity. In a few lines:
as §1

In data set [4] the target is T1, 11-beta-hydroxysteroid dehydrogenase 1. As to the kind of experiment: Inhibition of human recombinant 11beta-HSD1 expressed in Escherichia coli using [3H]cortisone by scintillation proximity assay.
Data set [5] addresses T4, 11-beta-hydroxysteroid dehydrogenase type 2 (Homo sapiens, UniProt P80365).
T4 sequence (P80365 whole entry): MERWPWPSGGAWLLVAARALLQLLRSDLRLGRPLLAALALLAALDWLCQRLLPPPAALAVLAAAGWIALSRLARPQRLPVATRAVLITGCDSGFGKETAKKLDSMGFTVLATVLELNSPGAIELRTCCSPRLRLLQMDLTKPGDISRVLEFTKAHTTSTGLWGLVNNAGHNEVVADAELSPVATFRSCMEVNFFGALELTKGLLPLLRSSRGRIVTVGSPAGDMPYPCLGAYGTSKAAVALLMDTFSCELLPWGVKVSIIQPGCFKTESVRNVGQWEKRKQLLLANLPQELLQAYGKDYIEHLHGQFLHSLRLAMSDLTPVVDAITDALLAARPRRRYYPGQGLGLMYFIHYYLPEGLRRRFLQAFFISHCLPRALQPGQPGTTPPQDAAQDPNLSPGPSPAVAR
The data set can be described thus: Inhibition of human 11beta-HSD2 expressed in CHO cells using [3H]cortisol by scintillation proximity assay. Format: cell-based. The essentials: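 Human 11β-HSD2 from CHO cells with [3H]cortisol 3 nM and NAD+ 300 µM, in 0.1 M sodium phosphate pH 7.6. 1 h at room temperature, then stopped with 18β-glycyrrhetinic acid. Anticortisol antibody and antimouse SPA beads added for 30 min; radiometric read-out.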

The subject of data set [6] is Hepatocyte. The data set can be described thus: Induction of CYP3A4 in cryopreserved human hepatocytes from female NPV donars with history of tobacco and substance usage assessed as mRNA expression at 20 uM relative to 20 uM rifampin. Format: functional.
For data set [7], the target named is T5, Cytochrome P450 3A4 (Homo sapiens, UniProt P08684). The data set can be described thus: Induction of CYP3A4 activity in cryopreserved human hepatocytes from female NPV donars with history of tobacco and substance usage at 20 uM relative to 20 uM rifampin.
T5 sequence (P08684 whole entry): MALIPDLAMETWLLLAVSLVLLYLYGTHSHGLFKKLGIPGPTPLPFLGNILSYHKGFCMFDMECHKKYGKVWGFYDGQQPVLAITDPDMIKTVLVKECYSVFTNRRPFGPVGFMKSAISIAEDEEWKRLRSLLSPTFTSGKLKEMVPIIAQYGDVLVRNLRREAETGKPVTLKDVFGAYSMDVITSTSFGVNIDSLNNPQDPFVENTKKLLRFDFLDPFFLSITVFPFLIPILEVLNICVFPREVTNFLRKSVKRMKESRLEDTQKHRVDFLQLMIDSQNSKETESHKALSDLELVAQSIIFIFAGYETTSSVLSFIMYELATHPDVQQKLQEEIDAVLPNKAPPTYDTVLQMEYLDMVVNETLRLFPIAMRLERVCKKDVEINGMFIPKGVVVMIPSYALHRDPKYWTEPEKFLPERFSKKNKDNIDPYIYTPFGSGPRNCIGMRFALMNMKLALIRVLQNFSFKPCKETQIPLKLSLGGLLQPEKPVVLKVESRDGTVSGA
Data set [8] deals with Hepatocyte. The data set can be described thus: Induction of CYP3A4 in cryopreserved human hepatocytes from male DJV donars with no adverse medical history or substance or alcohol abuse assessed as mRNA expression at 20 uM relative to 20 uM rifampin. Format: functional.
For data set [9], the target named is T5, Cytochrome P450 3A4. As to the kind of experiment: Induction of CYP3A4 activity in cryopreserved human hepatocytes from male DJV donars with no adverse medical history or substance or alcohol abuse at 20 uM relative to 20 uM rifampin.

As to `CC(C(=O)N[C@H]1C2CC3CC1C[C@](O)(C3)C2)N1CCN(c2ccc(C(F)(F)F)cn2)CC1` (stereo not given in full), the IC50 in data set [1] is 5 nM.
With `C[C@H](NC1=NC(=O)C(C)(c2ccc(C(N)=O)cc2)S1)c1ccc(F)cc1` (stereo not given in full), the Activity in data set [2] was 9.3%. Besides, the activity at 2 µM in [3] came out at 0.8%.
As to `C[C@H](NC1=NC(=O)C(C)(C(C)(C)O)S1)c1ccccc1` (stereo not given in full), the Activity in data set [2] amounted to 68%.
`C[C@H](NC1=NC(=O)C(C)(c2ccc(F)cc2)S1)c1ccc(F)cc1` (stereo not given in full) registered an Activity in [2] of 65%. In addition, the activity at 2 µM in data set [3] was 64%.
Take `C[C@H](NC1=NC(=O)C(C)(C(C)(C)O)S1)c1ccccc1Cl` (stereo not given in full): in data set [2], the Activity is given as 63%. Moreover, the Ki in [4] came out at 26 nM. Besides, the IC50 in data set [5] was more than 10000 nM; in data set [1], 18 nM.
`C[C@H](NC1=NC(=O)C(C)(C2(O)CCCC2)S1)c1ccc(F)cc1` (stereo not given in full): the Activity in data set [2] stood at 61%. Further, the inhibition constant Ki in [4] is 25 nM. Besides, the IC50 in data set [5] was more than 10000 nM; in data set [1], 11 nM.
In data set [2], `C[C@H](NC1=NC(=O)C(C)(C(C)(C)O)S1)c1ccc(F)cc1` (stereo not given in full) came in with an Activity of 10%. Further, the Ki in [4] is 65 nM. Moreover, the figures for the IC50 in data set [5] and in [1] were more than 10000 nM and 51 nM, respectively.
In the case of `C[C@H](NC1=NC(=O)[C@@](C)(C(C)(C)O)S1)c1ccc(F)cc1`, in [4], the Ki worked out at 210 nM. The IC50 in [1] was 300 nM.
Take `O=C(Nc1cccc(C(=O)N2CCC[C@@H]3CCCC[C@H]32)c1)c1ccccc1`: the IC50 in data set [1] amounted to 14 nM.
On to `C[C@H](NC1=NC(=O)[C@@](C)(C(F)(F)F)S1)c1ccccc1F`, for which the Activity is 45% in data set [2]; 67% in the data set with Hepatocyte [6]; 56% on Cytochrome P450 3A4 [7]; 110% with Hepatocyte [8]; 64% at Cytochrome P450 3A4 [9].
As for `C[C@H](NC1=NC(=O)C(C)(C(C)(C)O)S1)c1ccccc1C(F)(F)F` (stereo not given in full), in data set [2], the Activity came to 43%. In [4], the Ki was 25 nM. For the same compound, the values for the IC50 in data set [5] and in data set [1] were more than 10000 nM and 43 nM, respectively.
On to `C[C@H](NC1=NC(=O)C(C)(c2ccc(C3(C(N)=O)CC3)cc2)S1)c1ccc(F)cc1` (stereo not given in full), for which, in [2], the Activity is listed as 97%. Further, the activity at 2 µM in [3] was found to be 6.7%.
Turning to `C[C@H](NC1=NC(=O)C(C)(CC(C)(C)O)S1)c1ccc(F)cc1` (stereo not given in full), the Activity in [2] came to 28%.
Compound `C[C@H](NC1=NC(=O)C(C)(C2(O)CCC2)S1)c1ccc(F)cc1` (stereo not given in full) gave an Activity in data set [2] of 26%. In addition, the Ki in data set [4] worked out at 49 nM. The IC50 in data set [5] is more than 10000 nM; in [1], 32 nM.
For `C[C@H](NC1=NC(=O)C(C)(C(C)(C)O)S1)c1ccccc1F` (stereo not given in full) the same measures were 19%, 34 nM, more than 10000 nM and 70 nM.
For `C[C@H](NC1=NC(=O)C(C)(c2ccc(CO)cc2)S1)c1ccc(F)cc1` (stereo not given in full), in data set [2], the Activity came out at 25%. The activity at 2 µM in data set [3] amounted to 2.3%.
For `C[C@H](NC1=NC(=O)C(C)(c2ccc(C(=O)N3CCCC3)cc2)S1)c1ccc(F)cc1` (stereo not given in full) the same measures were 35% and 4.1%.
